ERa coact pot: enhances coactivator binding to human estrogen receptor alpha; actives 1.3% (n = 86,000); coactivator binding (% of control), % at 25.6 µM; TR-FRET ERalpha-LBD/SRC-Cy5 coactivator binding, 2 h; 100 = basal binding, no effect; P03372; in the data active = activity above about 200%;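 also: binding measured in presence of low estradiol as agonist stimulus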
BAP1 block: human BAP1 deubiquitinase inhibition. Q92560. recombinant BAP1, Ub-AMC hydrolysis fluorescence kinetic; hits give low values. calls only at 20 µM. actives 0.48% (n = 72,000). AID 436;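 active = activity remaining at or below 50% of control, provided the compound also passes the data quality filters; inactive = the rest, including low values that fail the filters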
SF-1 act: activates the human nuclear receptor SF-1; AID 522; CHO-K1 Gal4-SF-1 LBD luciferase reporter; % increase over DMSO SF-1-specific signal; activation, % at 10 µM; Q13285; actives 1.9% (n = 65,000);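 active = activation above the mean activation of all tested compounds plus 3 SD, cut at about 50% in these data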
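material = CHO-K1 cells with Gal4–hSF-1 LBD chimera plus Gal4-driven luciferase | compound = 10 µM single point, 1% DMSO | incubation = 20 h compound exposure at 37 °C after 1 h cell settling | measured by = SteadyLite luciferase luminescence | evaluation = percent activation relative to DMSO median and mock-transfected background | control set = DMSO negative control and −SF1 background wells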
RORA act: activates the human nuclear receptor RORA; P35398; CHO-K1 Gal4-RORA LBD luciferase reporter, luminescence; percent increase over mock-subtracted basal signal; activation, % at 10 µM; actives 1.5% (n = 65,000); AID 560;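 active = activation above the mean of all tested compounds plus 3 SD, cut at about 49% in these data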
Target sequence (P35398 whole entry, looked up, the tested form may be a part): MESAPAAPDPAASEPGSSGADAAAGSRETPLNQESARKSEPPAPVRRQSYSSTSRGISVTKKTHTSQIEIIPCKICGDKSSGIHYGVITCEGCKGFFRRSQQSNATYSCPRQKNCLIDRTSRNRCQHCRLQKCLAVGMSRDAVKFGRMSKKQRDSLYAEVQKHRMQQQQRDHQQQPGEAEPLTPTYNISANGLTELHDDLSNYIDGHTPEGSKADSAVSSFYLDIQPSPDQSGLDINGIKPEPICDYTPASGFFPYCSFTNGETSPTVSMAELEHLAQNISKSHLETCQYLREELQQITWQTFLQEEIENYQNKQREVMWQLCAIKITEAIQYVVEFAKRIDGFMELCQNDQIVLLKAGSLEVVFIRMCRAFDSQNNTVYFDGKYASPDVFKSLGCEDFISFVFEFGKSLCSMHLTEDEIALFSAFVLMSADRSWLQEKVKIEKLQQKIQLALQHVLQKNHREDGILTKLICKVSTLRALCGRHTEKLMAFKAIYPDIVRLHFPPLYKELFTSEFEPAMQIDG
ERb SRC1 inh: blocks coactivator binding to human estrogen receptor beta | Q92731 | TR-FRET ER-beta LBD / SRC1-Cy5 peptide binding; receptor agonist-loaded with 1 µM estradiol | inhibition, % at 25.6 µM | actives 1.3% (n = 86,000);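 active = compounds whose percent inhibition of the receptor-coactivator binding signal exceeds about 50% in the single-dose screen, limit read from the data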
ERa SRC1 inh: ER-alpha (human) coactivator binding inhibition; TR-FRET ER-alpha LBD / SRC-1 peptide, estradiol-bound; inhibition, % at 25.6 µM; actives 1.7% (n = 86,000); in the data active = inhibition above about 50%
Hits are given with their value; n = inactive; x = not tested or not shown; [ ] = another dose, or the depositor's remark. The list is not random: actives were taken first. Their share in the collection is about 5.1%.

SMILES	ERa coact pot	BAP1 block	SF-1 act	RORA act	ERb SRC1 inh	ERa SRC1 inh
CCOC(=O)c1cnc(Nc2nc3ccccc3o2)nc1CSc1nnc(C)s1	x	n	n	58	x	x
COc1ccc(CCn2c(C)cc(C(=O)CSc3nnnn3-c3ccccc3)c2C)cc1OC	n	n	n	n	n	65[fluorescence artefact?]
Cc1ccc(-c2cc(C(=O)NCCCn3ccnc3)c3cc(Br)ccc3n2)o1	n	n	n	n	n	88.1[fluorescence artefact?]
O=C(O)c1cccc(NS(=O)(=O)c2cccc(S(=O)(=O)c3ccc(Cl)cc3)c2)c1	x	n	x	x	x	x
O=C(COC(=O)CCOc1ccccc1)NCc1ccco1	n	n	n	n	62[fluorescence artefact?]	70
CCOC(=O)c1ccc2nc(NC(=O)C(C)C)sc2c1	n	n	n	68	n	n
Cc1cc(OC(=O)c2ccccc2)cc2c(=O)c3ccccc3sc12	x	n	x	x	x	x
CCc1nnc(NC(=O)CSc2nnc3scc(-c4ccc(C)cc4)n23)s1	n	n	n	n	n	n
COc1cc(NC(=O)COc2ccccc2C(C)(C)C)c(OC)cc1Cl	x	n	x	x	x	x
Cc1cc(OCC(=O)Nc2cc(-c3nn4c(C)nnc4s3)ccc2C)ccc1Cl	621.5[fluorescence artefact?]	n	n	n	n	n
COC(=O)c1ccc(N2C(=O)CC(NCCc3ccc(S(N)(=O)=O)cc3)C2=O)cc1 (configuration not stated)	x	n	x	x	x	x
CCOC(=O)c1c(NC(=O)c2ccc(S(=O)(=O)N3CC(C)OC(C)C3)cc2)sc(C)c1C (configuration not stated)	x	n	x	x	x	x
CCc1nnc(NC(=O)C2Cc3ccccc3CN2S(=O)(=O)c2cccs2)s1 (configuration not stated)	n	n	n	n	n	55.2
Cc1cc(C(=O)CSc2nnnn2-c2ccccc2)c(C)n1CCc1ccccc1	n	x	x	x	n	n
CCOc1ccc2nc(NC(=O)c3ccc(Cl)s3)sc2c1	x	n	x	x	x	x
CC(=O)Nc1ccc(Nc2ncnc3c2cnn3-c2ccccc2)cc1	n	n	n	55.1	n	n
Clc1ccccc1OCCn1ccnc1	n	n	n	n	n	n
NC(=O)c1c(NC(=O)CSc2nnc(-c3ccco3)n2-c2ccccc2)sc2c1CCC2	n	n	n	n	82.2[fluorescence artefact?]	93.9[fluorescence artefact?]
COC(=O)CSc1nc(-c2cccs2)ccc1C#N	n	n	83	60	n	n
O=C(Nc1ccc(F)cc1)c1ccc([N+](=O)[O-])o1	x	n	x	x	x	x
COc1ccc(-c2nnc3sc(CN4C(=O)c5ccccc5C4=O)nn23)cc1	226.7	n	n	n	n	n
CCOC(=O)CSc1nc2ccc(C)cc2cc1C#N	n	x	x	x	n	n
CC1=C(C(=O)OCC2CCCCC2)C(c2ccc(Cl)cc2)NC(=O)N1 (configuration not stated)	x	n	x	x	x	x
COc1ccc(-c2ccc(C#N)c(SCC(=O)Nc3sc4c(c3C#N)CCC4)n2)cc1	n	x	x	x	n	n
COCC(=O)Nc1nc2ccc(S(C)(=O)=O)cc2s1	n	n	n	n	n	n
SMILES	ERa coact pot	BAP1 block	SF-1 act	RORA act	ERb SRC1 inh	ERa SRC1 inh
CN1CCN(c2ccc(NC(=O)c3ccc4c(c3)OCO4)cc2)CC1	n	n	61	n	n	n
Clc1ccc2nc(CSc3nnc(-c4c[nH]c5ccccc45)o3)cn2c1	261[fluorescence artefact?]	n	n	n	n	n
O=C1c2ccccc2C(=O)N1Cc1nn2c(-c3ccc(Cl)cc3)nnc2s1	383.4[fluorescence artefact?]	n	n	n	n	n
CCOC(=O)c1ccc(Nc2ncnc3c2cnn3C)cc1	n	n	n	n	72.1[fluorescence artefact?]	n
CC1Cc2ccccc2N1C(=O)CSc1nc2cc3c(cc2cc1C#N)OCO3 (configuration not stated)	298[fluorescence artefact?]	n	n	n	n	n
Cn1c(=O)n(CCOc2ccc(Cl)cc2Cl)c2ccccc21	n	x	x	x	n	n
CCOC(=O)c1c(N)sn(-c2ccccc2)c1=S	590[fluorescence artefact?]	n	n	n	n	n
O=c1oc2ccccc2c(Nc2ccc3ccccc3c2)c1[N+](=O)[O-]	n	x	x	x	n	71[fluorescence artefact?]
Cc1cc(C)c(-c2csc(NC(=O)c3ccc(S(=O)(=O)N4CCc5ccccc54)cc3)n2)c(C)c1	x	n	x	x	x	x
COc1ccc(N2Cc3cccc(C(=O)NC(C)CCc4ccco4)c3C2=O)cc1 (configuration not stated)	n	n	n	n	n	69[fluorescence artefact?]
O=C(COC(=O)C1CC2C=CC1C2)NCc1ccco1 (configuration not stated)	n	n	n	n	57	72[fluorescence artefact?]
c1csc(-c2csc(-c3cccs3)n2)c1	n	x	63	n	n	n
Cc1noc(C)c1COC(=O)c1cc2c(C)nn(-c3ccc(F)cc3)c2s1	n	n	n	n	59[fluorescence artefact?]	74[fluorescence artefact?]
CCOC(=O)c1sc(NC(=O)C2CCCO2)c(C(=O)OCC)c1C (configuration not stated)	n	n	n	n	n	56.8
